Data: ChEMBL document CHEMBL4622944 (Bioorg Med Chem Lett, 2020)

Tests used:
A549 = assay: Antiproliferative activity against human A549 cells assessed as reduction in cell viability by MTT assay; assay type: functional, cell-based
HCT-116 [1] = assay: Antiproliferative activity against human HCT116 cells assessed as reduction in cell viability by MTT assay; assay type: functional, cell-based
PC-3 = assay: Antiproliferative activity against human PC3 cells assessed as reduction in cell viability by MTT assay; assay type: functional, cell-based
HCT-116 [2] = assay: Induction of apoptosis in human HCT116 cells assessed as viable cells at 1 uM incubated for 24 hrs by annexin V FITC and propidium iodide staining based flow cytometry analysis (reference value: 80.9 %); assay type: functional; conditions: HCT-116, 24 h, read-out: Activity
HCT-116 [3] = assay: Induction of apoptosis in human HCT116 cells assessed as early apoptotic cells at 1 uM incubated for 24 hrs by annexin V FITC and propidium iodide staining based flow cytometry analysis (reference value: 7.9%); assay type: functional
HCT-116 [4] = assay: Induction of apoptosis in human HCT116 cells assessed as late apoptotic cells at 1 uM incubated for 24 hrs by annexin V FITC and propidium iodide staining based flow cytometry analysis (reference value: 11 %); assay type: functional
HCT-116 [5] = assay: Induction of apoptosis in human HCT116 cells assessed as necrotic cells at 1 uM incubated for 24 hrs by annexin V FITC and propidium iodide staining based flow cytometry analysis (reference value: 0.2 %); assay type: functional
HCT-116 [6] = assay: Induction of apoptosis in human HCT116 cells assessed as viable cells at 3 uM incubated for 24 hrs by annexin V FITC and propidium iodide staining based flow cytometry analysis (reference value: 80.9 %); assay type: functional; conditions: HCT-116, 24 h, read-out: Activity
HCT-116 [7] = assay: Induction of apoptosis in human HCT116 cells assessed as early apoptotic cells at 3 uM incubated for 24 hrs by annexin V FITC and propidium iodide staining based flow cytometry analysis (reference value: 7.9 %); assay type: functional
HCT-116 [8] = assay: Induction of apoptosis in human HCT116 cells assessed as late apoptotic cells at 3 uM incubated for 24 hrs by annexin V FITC and propidium iodide staining based flow cytometry analysis (reference value: 11 %); assay type: functional
HCT-116 [9] = assay: Induction of apoptosis in human HCT116 cells assessed as necrotic cells at 3 uM incubated for 24 hrs by annexin V FITC and propidium iodide staining based flow cytometry analysis (reference value: 0.2 %); assay type: functional
HCT-116 [10] = assay: Induction of apoptosis in human HCT116 cells assessed as viable cells at 9 uM incubated for 24 hrs by annexin V FITC and propidium iodide staining based flow cytometry analysis (reference value: 80.9 %); assay type: functional; conditions: HCT-116, 24 h, read-out: Activity
HCT-116 [11] = assay: Induction of apoptosis in human HCT116 cells assessed as early apoptotic cells at 9 uM incubated for 24 hrs by annexin V FITC and propidium iodide staining based flow cytometry analysis (reference value: 7.9 %); assay type: functional
HCT-116 [12] = assay: Induction of apoptosis in human HCT116 cells assessed as late apoptotic cells at 9 uM incubated for 24 hrs by annexin V FITC and propidium iodide staining based flow cytometry analysis (reference value: 11 %); assay type: functional
HCT-116 [13] = assay: Induction of apoptosis in human HCT116 cells assessed as necrotic cells at 9 uM incubated for 24 hrs by annexin V FITC and propidium iodide staining based flow cytometry analysis (reference value: 0.2 %); assay type: functional
HCT-116 [14] = assay: Inhibition of cell migration in human HCT116 cells assessed as inhibition of wound healing rate measured upto 48 hrs by phase contrast microscopy; assay type: functional, cell-based
Method in brief: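 Wound-healing scratch assay in HCT116 monolayers treated at 0.3 and 3 µM versus blank control. Phase-contrast images were taken at 0, 24 and 48 h, and the wound-healing rate was assessed.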

HCT-116 [15] = assay: Induction of cell cycle arrest in human HCT116 cells assessed as G1 phase at 0.33 uM incubated for 24 hrs by annexin V and propidium iodide staining based flow cytometry analysis (reference value: 61.81 %); assay type: functional
Method in brief: (§1)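 HCT116 cells treated 24 h at 0.33, 1.0 or 9.0 µM alongside a non-treated control. Cells were fixed, stained with Annexin-V and propidium iodide, and DNA content was measured by flow cytometry. Percentages of cells in G1, S and G2 phases were quantified.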

HCT-116 [16] = assay: Induction of cell cycle arrest in human HCT116 cells assessed as S phase at 0.33 uM incubated for 24 hrs by annexin V and propidium iodide staining based flow cytometry analysis (reference value: 16.08 %); assay type: functional; method in brief: as §1
HCT-116 [17] = assay: Induction of cell cycle arrest in human HCT116 cells assessed as G2 phase at 0.33 uM incubated for 24 hrs by annexin V and propidium iodide staining based flow cytometry analysis (reference value: 22.11 %); assay type: functional; method in brief: as §1
HCT-116 [18] = assay: Induction of cell cycle arrest in human HCT116 cells assessed as G1 phase at 1 uM incubated for 24 hrs by annexin V and propidium iodide staining based flow cytometry analysis (reference value: 61.81 %); assay type: functional; method in brief: as §1
HCT-116 [19] = assay: Induction of cell cycle arrest in human HCT116 cells assessed as S phase at 1 uM incubated for 24 hrs by annexin V and propidium iodide staining based flow cytometry analysis (reference value: 16.08 %); assay type: functional; method in brief: as §1
HCT-116 [20] = assay: Induction of cell cycle arrest in human HCT116 cells assessed as G2 phase at 1 uM incubated for 24 hrs by annexin V and propidium iodide staining based flow cytometry analysis (reference value: 22.11 %); assay type: functional; method in brief: as §1
HCT-116 [21] = assay: Induction of cell cycle arrest in human HCT116 cells assessed as G1 phase at 9 uM incubated for 24 hrs by annexin V and propidium iodide staining based flow cytometry analysis (reference value: 61.81 %); assay type: functional; method in brief: as §1
HCT-116 [22] = assay: Induction of cell cycle arrest in human HCT116 cells assessed as S phase at 9 uM incubated for 24 hrs by annexin V and propidium iodide staining based flow cytometry analysis (reference value: 16.08 %); assay type: functional; method in brief: as §1
HCT-116 [23] = assay: Induction of cell cycle arrest in human HCT116 cells assessed as G2 phase at 9 uM incubated for 24 hrs by annexin V and propidium iodide staining based flow cytometry analysis (reference value: 22.11 %); assay type: functional; method in brief: as §1
HCT-116 [24] = assay: Induction of apoptosis in human HCT116 cells incubated for 24 hrs by annexin V FITC and propidium iodide staining based flow cytometry analysis; assay type: functional, cell-based
HCT-116 [25] = assay: Induction of apoptosis in human HCT116 cells assessed as total apoptotic cells at 9 uM incubated for 24 hrs by annexin V FITC and propidium iodide staining based flow cytometry analysis (reference value: 18.9%); assay type: functional

Cc1ccc(/C=N/Nc2ncc3c(n2)n(C2CCCC2)c(=O)c(=O)n3C)cc1C
IC50 (A549): 30.2 µM | IC50 (HCT-116 [1]): 62.9 µM | IC50 (PC-3): 39 µM

Cn1c(=O)c(=O)n(C2CCCC2)c2nc(N/N=C/c3ccc(F)c(Cl)c3)ncc21
IC50 (A549): 9.41 µM | IC50 (HCT-116 [1]): 9.02 µM | IC50 (PC-3): 8.55 µM

Cn1c(=O)c(=O)n(C2CCCC2)c2nc(N/N=C/c3ccc(OC(F)(F)F)cc3)ncc21
IC50 (A549): 12.9 µM | IC50 (HCT-116 [1]): 6.15 µM | IC50 (PC-3): 7.18 µM

Cn1c(=O)c(=O)n(C2CCCC2)c2nc(N/N=C/c3ccccc3Cl)ncc21
IC50 (A549): 9.86 µM | IC50 (HCT-116 [1]): 14 µM | IC50 (PC-3): 16.3 µM

Cn1c(=O)c(=O)n(C2CCCC2)c2nc(N/N=C/c3ccccc3F)ncc21
IC50 (A549): 31.2 µM | IC50 (HCT-116 [1]): 20.7 µM | IC50 (PC-3): 27.6 µM

Cn1c(=O)c(=O)n(C2CCCC2)c2nc(N/N=C/c3cccs3)ncc21
IC50 (A549): > 100 µM | IC50 (HCT-116 [1]): 52.6 µM | IC50 (PC-3): 75.6 µM

Cc1cccc(/C=N/Nc2ncc3c(n2)n(C2CCCC2)c(=O)c(=O)n3C)c1
IC50 (A549): 34.5 µM | IC50 (HCT-116 [1]): > 100 µM | IC50 (PC-3): 53.6 µM

Cn1c(=O)c(=O)n(C2CCCC2)c2nc(N/N=C/c3ccc(Cl)cc3)ncc21
IC50 (A549): 6.89 µM | IC50 (HCT-116 [1]): 9.81 µM | IC50 (PC-3): 8.42 µM

Cn1c(=O)c(=O)n(C2CCCC2)c2nc(N/N=C/c3ccc(O)cc3)ncc21
IC50 (A549): > 100 µM | IC50 (HCT-116 [1]): 72.5 µM | IC50 (PC-3): > 100 µM

Cn1c(=O)c(=O)n(C2CCCC2)c2nc(N/N=C/c3ccco3)ncc21
IC50 (A549): > 100 µM | IC50 (HCT-116 [1]): 78.7 µM | IC50 (PC-3): 72.2 µM

Cn1c(=O)c(=O)n(C2CCCC2)c2nc(N/N=C/c3ccc(F)cc3Br)ncc21
IC50 (A549): 6.59 µM | IC50 (HCT-116 [1]): 8.39 µM | IC50 (PC-3): 9.25 µM

Cn1c(=O)c(=O)n(C2CCCC2)c2nc(N/N=C/c3cc(C(F)(F)F)cc(C(F)(F)F)c3)ncc21
IC50 (A549): 3.23 µM | IC50 (HCT-116 [1]): 4.36 µM | IC50 (PC-3): 8.2 µM | viability at 1 µM (HCT-116 [2]): 78.1% | Activity (HCT-116 [3]): 10.3% | Activity (HCT-116 [4]): 11.1% | Activity (HCT-116 [5]): 0.5% | viability at 3 µM (HCT-116 [6]): 77.4% | Activity (HCT-116 [7]): 10.2% | Activity (HCT-116 [8]): 12.2% | Activity (HCT-116 [9]): 0.2% | viability at 9 µM (HCT-116 [10]): 61.3% | Activity (HCT-116 [11]): 20.3% | Activity (HCT-116 [12]): 18% | Activity (HCT-116 [13]): 0.4% | inhibition (HCT-116 [14]): Dose-dependent effect | Activity (HCT-116 [15]): 62.69% | Activity (HCT-116 [16]): 20% | Activity (HCT-116 [17]): 17.31% | Activity (HCT-116 [18]): 65.46% | Activity (HCT-116 [19]): 16.56% | Activity (HCT-116 [20]): 17.98% | Activity (HCT-116 [21]): 67.2% | Activity (HCT-116 [22]): 11.41% | Activity (HCT-116 [23]): 21.39% | Activity (HCT-116 [24]): Dose-dependent effect | Activity (HCT-116 [25]): 38.3%

Cn1c(=O)c(=O)n(C2CCCC2)c2nc(N/N=C/c3ccc(O)c(F)c3)ncc21
IC50 (A549): 97.8 µM | IC50 (HCT-116 [1]): 59.3 µM | IC50 (PC-3): 85.2 µM

Cn1c(=O)c(=O)n(C2CCCC2)c2nc(N/N=C/c3cccc(O)c3)ncc21
IC50 (A549): > 100 µM | IC50 (HCT-116 [1]): 37.2 µM | IC50 (PC-3): 36.3 µM

Cn1c(=O)c(=O)n(C2CCCC2)c2nc(N/N=C/c3cccc([N+](=O)[O-])c3)ncc21
IC50 (A549): 12.3 µM | IC50 (HCT-116 [1]): 15.2 µM | IC50 (PC-3): 20.3 µM
